The record followed here is ChEMBL document CHEMBL3098104, “Design, synthesis and preliminary SAR studies of novel N-arylmethyl substituted piperidine-linked aniline derivatives as potent HIV-1 NNRTIs” (Bioorg Med Chem, 2014).

The subject of data set [1] is Human immunodeficiency virus 2. Put plainly: Antiviral activity against HIV2 ROD infected in human MT4 cells assessed as inhibition of viral cytopathicity after 5 days by MTT assay. The following applies: Human immunodeficiency virus 2, ISOLATE ROD, MT4, 120 h. The data set is classed as functional, organism-based. In short, it runs like this:
(§1)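 HIV-infected MT-4 cells were compared with mock-infected wells in triplicate. Exponentially growing cells were pelleted for 5 min at 1000 rpm and resuspended at 6 × 10^5 cells/ml. Compound was added at the start of infection from stocks at 10× final concentration. Viability was read by MTT five days post-infection. EC50 is the concentration giving 50% protection against virus-induced cytotoxicity, taken as the median of two or three parallel assays.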
For orientation: Protection from cytopathic effect is a common read-out in antiviral testing.

The test system of data set [2] is Human immunodeficiency virus 1. In words: Antiviral activity against wild-type HIV1 3B infected in human MT4 cells assessed as inhibition of viral cytopathicity after 5 days by MTT assay. The settings on record: Human immunodeficiency virus 1, 3B, MT4, 120 h. The data set is classed as functional, organism-based. In short, it runs like this: as §1
Data set [3] is described as follows: Cytotoxicity against human MT4 cells assessed as cell viability after 5 days by MTT assay. The data set is classed as cell-based. Put shortly: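 Mock-infected MT-4 cells, from exponentially growing cultures pelleted and resuspended at 6 × 10^5 cells/ml, were run in triplicate wells alongside the infected series. Compound was added from 10× stocks at the start of the experiment. Viability was read by MTT after five days. CC50 is the concentration that lowers viability by 50%, taken as the median of two or three parallel assays.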

Data set [4] concerns Human immunodeficiency virus 1. In words: Fold resistance, ratio of EC50 for HIV1 RES056 expressing K103N/Y181C mutant infected in human MT4 cells to EC50 for wild-type HIV1 3B infected in human MT4 cells. The format is functional. In short, it runs like this: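 MTT protection assay in MT-4 cells run in parallel against the K103N/Y181C double mutant (RES056) and wild-type IIIB. Viability read 5 days after infection. Fold resistance = EC50 against the mutant divided by EC50 against IIIB. Median of two or three parallel assays.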

For data set [5], the system named is Human immunodeficiency virus 1. In words: Antiviral activity against HIV1 RES056 harboring reverse transcriptase K103N/Y181C mutant infected in human MT4 cells assessed as inhibition of viral cytopathicity after 5 days by MTT assay. The format is functional, organism-based. The following applies: Human immunodeficiency virus 1, RES056, MT4, 120 h. Put shortly:
(§2)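 MT-4 cells pelleted 5 min at 1000 rpm, resuspended at 6 × 10^5 cells/ml and plated. Compounds added from 10× stocks at the start, in triplicate wells, to HIV-infected and mock-infected cells in parallel. Viability read by MTT 5 days after infection. EC50 is 50% protection from virus-induced cytotoxicity. CC50 is 50% loss of viability in mock-infected cells. SI = CC50/EC50. Median of two or three parallel assays.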

Data set [6] can be described thus: Selectivity index, ratio of CC50 for human MT4 cells to EC50 for HIV1 3B infected in human MT4 cells. The following applies: read-out: Ratio CC50/EC50. The format is toxicity, cell-based. Put shortly:
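MT-4 cells at 6 × 10^5 cells/ml, in triplicate wells, infected with HIV-1 IIIB or mock-infected. Compounds added from 10× stocks at the start of infection. MTT viability read on day 5. SI = CC50 (mock-infected cells) / EC50 (IIIB). Median of two or three parallel assays.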

Data set [7] can be described thus: Selectivity index, ratio of CC50 for human MT4 cells to EC50 for HIV1 RES056 harboring reverse transcriptase K103N/Y181C mutant infected in human MT4 cells. The following applies: read-out: Ratio CC50/EC50. The format is toxicity, cell-based. Put shortly: as §2

For orientation: EC50 means the concentration giving half of the maximal effect. By CC50 is commonly meant the concentration giving 50% cytotoxicity. `CC(=O)Nc1ccc(Oc2c(C)cc(C#N)cc2C)cc1NC1CCN(Cc2ccc(S(N)(=O)=O)cc2)CC1`: the concentration for a half-maximal effect (EC50) in data set [1] and in data set [2] was more than 228 µM in each case. Also, the 50% cytotoxic concentration (CC50) at 120 h in data set [3] was more than 228 µM.
Consider `COC(=O)c1ccc(CN2CCC(Nc3cc(Oc4c(C)cc(C#N)cc4C)ccc3[N+](=O)[O-])CC2)cc1`, for which the 50% effective concentration (EC50) in data set [1] was more than 160 µM; in data set [2] it was 0.13 µM; in data set [5] it was more than 160 µM. Also, the “Ratio EC50” value in data set [4] is given as more than 1208. Besides, the CC50 at 120 h in data set [3] was not below 160 µM. Besides, in data set [6], the selectivity ratio is not below 1210.
In the case of `CC(=O)c1ccc(CN2CCC(Nc3cc(Oc4c(C)cc(C)cc4C)ccc3[N+](=O)[O-])CC2)cc1`, the selectivity ratio is less than 1 in data set [7] and 1310 in data set [6]. The EC50 in data set [1] is more than 138 µM; in data set [2], 0.11 µM; in data set [5], more than 138 µM. Moreover, the “Ratio EC50” value in data set [4] was more than 1312. Moreover, the 50% cytotoxic concentration (CC50) at 120 h in data set [3] is 138 µM.
Take `Cc1cc(C#N)cc(C)c1Oc1ccc([N+](=O)[O-])c(NC2CCN(Cc3ccc(CO)cc3)CC2)c1`: the selectivity ratio in data set [7] was less than 1; in data set [6], 80. Besides, the EC50 in data set [1] was more than 11 µM; in data set [2], 0.14 µM; in data set [5], more than 11 µM. For the same compound, the “Ratio EC50” value in data set [4] is more than 80. In addition, the CC50 at 120 h in data set [3] turned out to be 11 µM.
As to `Cc1cc(C)c(Oc2ccc([N+](=O)[O-])c(NC3CCN(Cc4ccc(CO)cc4)CC3)c2)c(C)c1`, the selectivity ratio in data set [7] was less than 1; in data set [6], 255. For the same compound, the EC50 in data set [1] is more than 25 µM; in data set [2], 0.096 µM; in data set [5], more than 25 µM. Also, the “Ratio EC50” value in data set [4] is more than 255. Besides, the half-maximal cytotoxic concentration (CC50) at 120 h in data set [3] worked out at 25 µM.
`CC(C)Nc1cccnc1N1CCN(C(=O)c2cc3cc(NS(C)(=O)=O)ccc3[nH]2)CC1` [DELAVIRDINE]: the “Ratio EC50” value in data set [4] is listed as more than 277. In addition, in data set [3], the cytotoxic concentration (CC50) at 120 h is more than 36 µM. Besides, the EC50 in data set [5] was more than 36 µM. Moreover, in data set [6], the selectivity ratio is more than 277.
As for `Cc1cc(C)c(Oc2ccc([N+](=O)[O-])c(NC3CCN(Cc4ccc(C(=O)O)cc4)CC3)c2)c(C)c1`, the selectivity ratio in data set [7] was less than 1; in data set [6], 161. The EC50 in data set [1] was more than 35 µM; in data set [2], 0.22 µM; in data set [5], more than 35 µM. The “Ratio EC50” value in data set [4] is given as more than 161. Also, the half-maximal cytotoxic concentration (CC50) at 120 h in data set [3] stood at 35 µM.
Consider `Cc1cn([C@H]2C[C@H](N=[N+]=[N-])[C@@H](CO)O2)c(=O)[nH]c1=O` [ZIDOVUDINE], for which the selectivity ratio in data set [7] is more than 12600; in data set [6], more than 13100. The concentration giving a half-maximal response (EC50) in data set [1] was 0.0057 µM; in data set [2], 0.0072 µM; in data set [5] it was 0.0074 µM. Further, the CC50 at 120 h in data set [3] was more than 94 µM.
In the case of `O=C1Nc2ccc(Cl)cc2[C@@](C#CC2CC2)(C(F)(F)F)O1` [EFAVIRENZ], the selectivity ratio in data set [7] is more than 12; in data set [6] it was more than 855. Also, in data set [4], the “Ratio EC50” value was 70. The EC50 in data set [2] amounted to 0.0074 µM. Moreover, the CC50 at 120 h in data set [3] was more than 6.3 µM.
On to `CC(=O)c1ccc(CN2CCC(Nc3cc(Oc4c(C)cc(C#N)cc4C)ccc3[N+](=O)[O-])CC2)cc1`, for which the EC50 in data set [1] was more than 251 µM; in data set [2] it was 0.15 µM; in data set [5], more than 251 µM. The “Ratio EC50” value in data set [4] was more than 1630. In data set [3], the CC50 at 120 h is more than 251 µM. Also, the selectivity ratio in data set [6] was more than 1630.
As to `COC(=O)c1ccc(CN2CCC(Nc3cc(Oc4c(C)cc(C)cc4C)ccc3[N+](=O)[O-])CC2)cc1`, the EC50 in data set [1] is more than 248 µM; in data set [2], 1 µM; in data set [5], more than 248 µM. The “Ratio EC50” value in data set [4] was more than 246. Further, the cytotoxic concentration (CC50) at 120 h in data set [3] is more than 248 µM. Moreover, the selectivity ratio in data set [6] is more than 246.
As for `O=c1[nH]cnc2c1ncn2[C@H]1CC[C@@H](CO)O1` [DIDANOSINE], the selectivity ratio in data set [7] is more than 12; in data set [6], more than 11. In addition, the 50% effective concentration (EC50) in data set [1] turned out to be 18 µM; in data set [2], 19 µM. The half-maximal cytotoxic concentration (CC50) at 120 h in data set [3] was more than 212 µM.
